Compound activity as filed in PubChem.
The entries come from a sample that favours hits as a whole.
INS promoter act: activators of insulin promoter-driven GFP, primary screen, imaging, TRM-6 cells (human fetal islet line), eGFP reporter, cell count; plate-scaled: unstimulated 0, stimulated control 100; activation, % at 2 µM; 130,000 compounds, 0.81% hits; AID 1296, 2008;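 active = activation at 2 µM above a set limit, confirmed on inspection of the cell images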;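 note: share of cells whose green reporter signal exceeds an intensity cutoff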
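Assay system: TRM-6 human fetal islet cells, insulin promoter–eGFP reporter; Also added: 0.75 µM tamoxifen as reporter inducer; Schedule: 15 h tamoxifen pre-treatment, 48 h compound treatment at 37 °C; Signal: fixed-cell fluorescence microscopy, eGFP plus Hoechst; Read-out: percent activation from GFP-positive cell fraction; Control set: stimulated and unstimulated wells.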
The depositor's hits bear a star; [ ] = another dose, or the depositor's remark.

SMILES | INS promoter act
CCN(CCCn1c(=S)[nH]c2ccc(N3CCOCC3)cc2c1=O)c1ccccc1 | 6
Cc1nc2scc(-c3ccc(C(C)(C)C)cc3)c2c(=O)n1N | 0
CC1=CC(C)(C)N(C(=O)C(C)N2C(=O)c3ccccc3C2=O)c2ccc(C)cc21 (centres undefined) | -10
O=C(c1cnccn1)N(c1ccccc1)C1(C(=O)NC2CCCC2)CCCCC1 | 100*
N#C/C(=C\c1ccc([N+](=O)[O-])o1)C(=O)Nc1ccc(F)cc1 | 400*
O=C(N/N=C/C=C/c1ccccc1)c1ccc(Br)cc1 | 10
Cc1cc(NC(=O)c2ccccc2NS(=O)(=O)c2c(C)c(C)cc(C)c2C)no1 | 4
O=C(O)c1ccc(NC(=O)C2(c3ccccc3)CCOCC2)cc1 | 494*
Cn1c(-c2cccc(Br)c2)n[nH]c1=O | 0
CCOC(=O)N(NC(=O)C(O)(C(C)C)C(C)C)c1ccccc1 | 112*
Fc1ccc(-c2csc(=S)[nH]2)cc1 | 279*
CCCCn1nnnc1SCC(=O)NCc1ccccc1 | 267
CCOC(=O)/C(C#N)=C1/C=CN(C)C=N1 | 0
O=C1C(=Cc2cccs2)C(=O)c2ccccc21 | -7
Cc1nc([N+](=O)[O-])c(C(=O)OCc2ccccc2F)n1C | 6
Cc1cc(C)c[n+](-c2[nH]c(=O)sc2/C=N/NC([S-])=Nc2ccccc2)c1 | 103
COC(=O)c1c(-c2ccncc2)csc1NC(=O)c1ccoc1C | -9
O=[N+]([O-])c1c(C(Cl)Cl)nn(-c2ccc(Cl)cc2)c1N1CCCCC1 | 6
O=C(NCCCn1ccnc1)C(=O)Nc1ccccc1 | 127
COc1ccc(NC(=O)/C=C/c2ccccc2)c([N+](=O)[O-])c1 | -9
O=C(Nc1ccc(OCC(F)(F)C(F)F)cc1)c1ccncc1 | -6
COC(CNc1ncnc2c1cnn2C)OC | 0
COc1ccc(/C=N/NC(=O)CC(=O)NCc2cccnc2)cc1 | 0
COc1ccc(C(=O)n2nc(C)cc2Nc2ccccc2)cc1 | 6
CCOC(=O)N1CCN(C(=O)CCNS(=O)(=O)c2ccc3c(c2)c(=O)n(C)c(=O)n3C)CC1 | 293*
SMILES | INS promoter act
COc1ccc(CCc2nnc(CCC(=O)N(C)Cc3ccnc4ccccc34)o2)cc1 | 10
COc1ccc(NC2=CC(=O)N(C)C2=O)cc1 | 0
COCC(=O)Nc1nc(-c2ccc(C)cc2)c(C)s1 | 314
O=[N+]([O-])c1ccc(N/N=C2\CC3CC=CC23)cc1 (centres undefined) | 0
Cc1cc(C(=O)NCCCn2ccnc2)sc1-c1ccccc1 | 531*
O=C(c1ccco1)N1CCN(S(=O)(=O)Cc2ccc(Cl)cc2)CC1 | 420*
Cc1ccc(/C=C/C(=O)NCCc2c[nH]c3ccccc23)o1 | 467*
CCc1ccc(N(C(=O)c2ccco2)C(C(=O)NC2CCCC2)c2ccco2)cc1 (centres undefined) | 3
O=C(COC(=O)c1ncc(Cl)c(Cl)c1Cl)c1ccc(Cl)s1 | -8
Cc1nn(-c2ccccc2)c(Cl)c1CN(C(=O)CCl)c1ccc(Cl)cc1 | -100
COc1ccc(C(=O)O/N=C(\N)c2ccncc2)cc1OC | -7
CC(C)(C)NC(=O)CN(C(=O)Cn1nnc(-c2ccc(Cl)cc2)n1)C1CCN(Cc2ccccc2)CC1 | 7
CCN(CC)c1ccc(/C=N/NC(=O)c2ccco2)cc1 | 0
COc1nc(N)c(S(=O)(=O)c2ccc(C)cc2)cc1C#N | 197*
CCOc1ccc(N(C(=O)Cn2nnc3ccccc32)C(C(=O)NC(C)(C)CC)c2cccn2C)cc1 (centres undefined) | 462*
COc1ccccc1NC(=O)CNS(=O)(=O)c1ccccc1 | 378
CCCCN(CCCC)S(=O)(=O)c1c(C)[nH]c(=O)[nH]c1=O | -73
Cc1c(N=C/C=C2/N(C)c3ccccc3C2(C)C)c(=O)n(-c2ccccc2)n1C | 30
CCCn1c(SCC(=O)Nc2ccc(Cl)cc2)n[nH]c1=O | -8
O=C(Nc1cccnc1)c1ccc(COc2ccccc2Cl)o1 | 0
Cc1ccccc1OCCCC(=O)Nc1ccc2c(c1)OCO2 | -7
Cc1ccc(N2C(=O)CSC2c2ccccn2)cc1Cl (centres undefined) | -5
COC(=O)/C=C1/N/C(=N\c2nc(C)cc(C)n2)N(c2ccccc2)C1=O | 7
O=C(Cc1c(F)cccc1Cl)N1CCCC1 | 557*
Cc1c(CNC(=O)c2cnn3c2NC(c2ccc(Br)cc2)CC3C(F)(F)F)cnn1C (centres undefined) | -81
SMILES | INS promoter act
COC(=O)C(NC(=O)CNS(=O)(=O)c1ccc(Br)cc1)c1ccccc1 (centres undefined) | 275*
O=C(CCCCCN1C(=O)c2ccccc2C1=O)Nc1ccc2c(c1)OCCO2 | 0
CC1CCN(C(=O)Cn2c(SCC(=O)Nc3nccs3)nc3ccccc32)CC1 | 154*
O=c1cc(-c2ccccc2)n(S(=O)(=O)c2ccc3ccccc3c2)o1 | 0
C=CCNc1sc(C(=O)c2ccccc2)c(N)c1-c1nc2ccccc2s1 | 2
CC(=O)N1C2CCCCC2S[C@H]2CCCCC21 (some centres undefined) | 200*
CCN(CC)c1ccc(C(=O)OCC(=O)Nc2cccc(S(=O)(=O)NC3=NCCCCC3)c2)cc1 | 0
COc1ccccc1NC(=S)N1CCn2cccc2C1c1cccnc1 (centres undefined) | 0
CCN1/C(=C/C=C/c2oc3ccc(-c4ccccc4)cc3[n+]2CC)Oc2ccc(-c3ccccc3)cc21 | 809*[fluoresces]
CC(C)CNC(=O)NC(=O)COC(=O)c1cc(F)cc(F)c1 | 333*
CCC(C)(C(=O)NC1CCCC1)N(C)C(=O)Cc1c[nH]c2ccccc12 (centres undefined) | 0
O=C1OCC(CO)(CO)N=C1NNc1ccccc1Cl | 0
COc1ccccc1NC(=O)C/C(N)=N/O | -4
COC(=O)Cc1ccc(NC(=O)c2cccs2)cc1 | 460*
CC(=O)N1N=C(c2ccncc2)OC12CCCC2 | 543*
CCOC(=O)CSc1ncc(-c2ccc([N+](=O)[O-])cc2)[nH]1 | -3
O=S(=O)(Nc1cccc2c1CCCC2)c1ccc(Cl)cc1 | -8
CCC(C)NS(=O)(=O)c1ccc(OCC(=O)NCc2cccnc2)cc1 (centres undefined) | -6
COc1cc2c(cc1OC)-c1cc(OCc3ccccc3Cl)nc(=O)n1CC2 | -66
CC(C)Cc1nnc(NC(=O)CS(=O)(=O)Cc2ccccc2)s1 | 6
CC1(C)NC(=O)N(CC(O)COc2ccccc2-c2ccccc2)C1=O (centres undefined) | -7
COc1cccc(/C=N/NC(=O)C(=O)N/N=C/c2cccc(OC)c2OC)c1OC | 0
CC1CCN(C(=O)CSCC(=O)Nc2nc(-c3cccs3)cs2)CC1 | 0
CC1=C(C(=O)Nc2ccccn2)C(c2ccc(Cl)cc2Cl)NC(=S)N1 (centres undefined) | 8
CCN(CC)S(=O)(=O)c1ccc2[nH]cc(C(=O)NCCC3=CCCCC3)c(=O)c2c1 | -7
SMILES | INS promoter act
S=c1[nH]nc(CSc2nc3ccccc3s2)n1C1CCCCC1 | 0
COc1ccc(/C=C(\C#N)C(=O)Nc2cc(S(=O)(=O)N3CCCCC3)ccc2N2CCCCC2)cc1 | 10
Cc1ccc(N2CCN(c3ccc(NC(=O)CCC(=O)O)cc3)CC2)cc1 | -73
Cc1ccc(C(=O)Nc2ccc(OCc3ccccc3)cc2)cc1[N+](=O)[O-] | -6
Cc1cccc(Nc2ccccc2C(=O)O)c1C | 5
C=CCOc1ccc(C2CC(C)=NN2c2ccccc2)cc1 (centres undefined) | 0
c1ccc(Cn2ccc(-c3cnc(-c4ccccc4)s3)n2)cc1 | -4
O=C(O)c1ccc(NC(CSCc2cccc(F)c2)C(=O)O)c([N+](=O)[O-])c1 (centres undefined) | -4
CC(C)CCNC(=S)Nc1ccc(F)cc1 | -9
CN(C)S(=O)(=O)c1ccc(NC(=O)COC(=O)C2COc3ccccc3O2)cc1 (centres undefined) | -5
CC(O)C(C(=O)OCc1ccc([N+](=O)[O-])cc1)N1C(=O)c2ccccc2C1=O (centres undefined) | -62
O=C(CCSc1ccccc1)N1CCN(C(=O)c2ccco2)CC1 | 156
